Experimental data as given in PubChem BioAssay AID652185 (Vanderbilt Specialized Chemistry Center, 2013).
Activity calls are given as the source filed them. The rule behind the calls is not given here.

Target: Metabotropic glutamate receptor 2 (Rattus norvegicus) (UniProt P31421)
Assay: mGlu2 glutamate EC50 shift by compounds – cell-based, HEK293A, Galpha15, calcium mobilization, selectivity assay for mGlu5 silent allosteric modulators, profiling panel (AID 652185)
Conditions: HEK293A rmGlu2+Galpha15, Fluo4 calcium mobilization, glutamate CRC
Outline: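 material = rat mGlu2 plus Galpha15 in HEK293A cells | medium = HEPES-buffered HBSS with probenecid, pH 7.4 | technique = Fluo4-AM (1 µM) calcium-dependent fluorescence | also added = glutamate, 10 nM–1 mM, 9 concentrations | doses = single compound dose of 10 µM, 1% DMSO final | incubation = 60 min 37 °C dye load, compound 60 s pre-glutamate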

Chain of Metabotropic glutamate receptor 2 (Rattus norvegicus) (P31421 whole entry, looked up): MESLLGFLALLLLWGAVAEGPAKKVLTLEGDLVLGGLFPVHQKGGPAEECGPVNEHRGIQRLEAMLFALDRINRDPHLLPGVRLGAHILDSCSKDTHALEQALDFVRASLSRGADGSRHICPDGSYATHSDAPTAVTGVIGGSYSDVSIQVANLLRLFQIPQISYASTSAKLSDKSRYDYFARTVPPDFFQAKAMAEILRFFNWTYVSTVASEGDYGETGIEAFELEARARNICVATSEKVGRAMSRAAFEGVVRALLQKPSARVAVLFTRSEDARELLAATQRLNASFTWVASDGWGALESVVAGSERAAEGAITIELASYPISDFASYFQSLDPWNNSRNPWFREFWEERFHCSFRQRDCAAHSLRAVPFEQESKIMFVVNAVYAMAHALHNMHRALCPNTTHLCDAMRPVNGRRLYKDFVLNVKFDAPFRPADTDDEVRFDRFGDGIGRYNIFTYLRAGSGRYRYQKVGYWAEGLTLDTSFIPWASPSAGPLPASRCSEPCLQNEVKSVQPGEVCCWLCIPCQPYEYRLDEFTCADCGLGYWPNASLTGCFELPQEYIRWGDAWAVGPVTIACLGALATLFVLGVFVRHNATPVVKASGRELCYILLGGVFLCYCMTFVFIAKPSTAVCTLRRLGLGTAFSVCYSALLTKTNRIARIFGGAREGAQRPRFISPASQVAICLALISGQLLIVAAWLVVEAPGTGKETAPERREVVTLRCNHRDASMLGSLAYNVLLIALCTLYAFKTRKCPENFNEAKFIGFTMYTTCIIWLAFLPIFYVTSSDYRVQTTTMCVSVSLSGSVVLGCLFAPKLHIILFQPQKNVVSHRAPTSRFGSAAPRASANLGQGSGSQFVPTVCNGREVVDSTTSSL

SMILES: O=C(c1ccc(C#Cc2cccc(F)c2)cn1)N1CC2CC2C1 (stereo unspecified)
- glutamate EC50 in presence of 10 uM compound (no shift = inactive): inactive
